Series [1] can be described thus: folding enthalpy; higher = less favourable; fluorescence melt of hairpins on a sequencing array, two-state fit. The following applies: sodium 0.088 M. In short, it runs like this: (§1)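 Folding enthalpy and melting temperature were estimated with bootstrapped two-state fits and combined across four replicates by inverse-variance weighting, with fitted temperatures raised by 9.35 °C to match UV melts. The data were Cy3 fluorescence of library hairpins, with annealed Cy3 and quencher oligos, on a sequenced MiSeq flow cell in 50 mM Na-HEPES pH 8.0, 25 mM NaCl, imaged in 2.5 °C steps up to 60 °C and normalised to pre-quench Cy3 and control constructs.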

The nature of series [2]: melting temperature; fluorescence melt of hairpins on a sequencing array, two-state fit, raised by 9.35 °C to match UV melts. The following applies: sodium 0.088 M. Summed up:
as §1

In the case of GATCGGCTTTCCGATC ((((((....)))))), the folding enthalpy in series [1] is -37 kcal/mol. For the same sequence, the Tm in series [2] was found to be 58.6 °C.
Turning to GGTTGGGGAAACCCAATC (.(((((....))))).), the folding enthalpy in series [1] is -26.2 kcal/mol. Besides, the Tm in series [2] amounted to 48.7 °C.
Take GCTGTGCGAAAGCCTAGC (((..((....))..))): the folding enthalpy in series [1] is -18.2 kcal/mol. Further, the Tm in series [2] was determined as 44.3 °C.
For the sequence GTCTCACGAAAGTGGAC (((.(((....)))))), the folding enthalpy in series [1] was -20.7 kcal/mol. Moreover, the Tm in series [2] was found to be 47.2 °C.
For CGTGTCGGAAACGAACG (((.(((....)))))), the folding enthalpy in series [1] is -24.3 kcal/mol. Also, the Tm in series [2] was determined as 37.7 °C.
On to GATCTCCTTTGAGATC ((((((....)))))), for which the folding enthalpy in series [1] was -39.6 kcal/mol. Also, the Tm in series [2] came out at 51.7 °C.
Taken in the same sequence, the figures for GCACCAGGAAACTGGTAC (.(((((....))))).) were -16.7 kcal/mol and 39.6 °C.
As for GATCCTCTGTAGGATC ((((((....)))))), in series [1], the folding enthalpy was -36.2 kcal/mol. Besides, in series [2], the Tm was found to be 51.8 °C.
GGTTCCGAAAGGAGCACC ((((((....)))..))): in series [1], the folding enthalpy is -13.8 kcal/mol. The Tm in series [2] is 39.1 °C.
GGGTTTGGAAACAGACCC ((((.((....)).)))): the folding enthalpy in series [1] is -39.9 kcal/mol. In addition, the Tm in series [2] was 48.8 °C.
On to GTCGGACGAAAGTCGAC (((.(((....)))))), for which the folding enthalpy in series [1] was -28 kcal/mol. In addition, in series [2], the Tm amounted to 56.9 °C.
As for GGTGATCGAAAGATACC (((.(((....)))))), in series [1], the folding enthalpy was -25.2 kcal/mol. In series [2], the Tm stood at 37.5 °C.
As to GGCCCCGAAAGGGAAGCC ((((((....)))..))), the folding enthalpy in series [1] is -28.2 kcal/mol. Also, the Tm in series [2] came to 55.4 °C.
Take GGAGACGAAAGTCAATCC ((((((....)))..))): in series [1], the folding enthalpy was -15.1 kcal/mol. The Tm in series [2] was found to be 31 °C.
On to GCCCGTGGAAACGTGGGC ((((..(....)..)))), for which the folding enthalpy in series [1] is -31.2 kcal/mol. The Tm in series [2] amounted to 54.9 °C.
In the same order, the values of GCGGGGCGAAAGCTCGGC ((.(.((....)).).)) are -16.4 kcal/mol and 56.3 °C.
As to GATCCTCCATAGGATC ((((((....)))))), the folding enthalpy in series [1] was -33.5 kcal/mol. Moreover, the Tm in series [2] was found to be 51.1 °C.
For the sequence GCTACCGAAAGGTCAAGC ((((((....)))..))), the folding enthalpy in series [1] is -14.9 kcal/mol. Also, in series [2], the Tm came out at 39.1 °C.
In the case of GCTAGACGAAAGTCAAGC (((.(((....))).))), the folding enthalpy in series [1] is -30.4 kcal/mol. For the same sequence, in series [2], the Tm worked out at 52.7 °C.
GTCGGCTCGAAAGAGGAC (((..(((....)))))): the folding enthalpy in series [1] is -16 kcal/mol. Besides, in series [2], the Tm came to 32.2 °C.
In the same order, the values of GTGGGACCGAAAGGTCAC (((..(((....)))))) are -19.5 kcal/mol and 64.2 °C.
For GGTGGTGGAAACGCTACC (((.(.(....).).))), the folding enthalpy in series [1] was -28.1 kcal/mol. Besides, the Tm in series [2] turned out to be 40.4 °C.
For the sequence GATCACGTTCGTGATC ((((((....)))))), the folding enthalpy in series [1] was -39.4 kcal/mol. The Tm in series [2] was 62.6 °C.
On to GGATACGAAAGTAGTTCC ((((((....)))..))), for which the folding enthalpy in series [1] is -9.9 kcal/mol. Besides, in series [2], the Tm worked out at 25 °C.
On to GAGCTAGGAAACTAGCCC (.(((((....))))).), for which, in series [1], the folding enthalpy is -12.9 kcal/mol. Further, the Tm in series [2] amounted to 40.4 °C.
In the case of GGTCCCGAAAGGGCAACC ((((((....)))..))), the folding enthalpy in series [1] was -12.4 kcal/mol. Besides, the Tm in series [2] came out at 38.4 °C.
For the sequence GGTGAAGCGAAAGCTACC (((..(((....)))))), in series [1], the folding enthalpy is -17.1 kcal/mol. The Tm in series [2] came to 40.5 °C.
Take CGGACCCGGAAACGGCCG (((..(((....)))))): the folding enthalpy in series [1] was -18.8 kcal/mol. The Tm in series [2] is 38.9 °C.
GTTATTCGAAAGAACAAC (((.(((....))).))): the folding enthalpy in series [1] was -20.6 kcal/mol. The Tm in series [2] was 30.5 °C.
In the case of TGCATGAAAATGCA (((((....))))), in series [1], the folding enthalpy is -19.8 kcal/mol. The Tm in series [2] stood at 52 °C.
For the sequence GCAGTAGGAAACTACTAC (.(((((....))))).), the folding enthalpy in series [1] was -17.2 kcal/mol. Moreover, in series [2], the Tm came out at 32.2 °C.
As to GCTGCTGCGAAAGCAAGC (((..(((....)))))), the folding enthalpy in series [1] was -11.7 kcal/mol. In series [2], the Tm came out at 54.1 °C.
Turning to GCGCGGACGAAAGTCCGC (((..(((....)))))), the folding enthalpy in series [1] is -5.59 kcal/mol. The Tm in series [2] amounted to 63.7 °C.
In the same order, the values of GCGCTACGAAAGTACGC (((.(((....)))))) are -32.2 kcal/mol and 55.3 °C.
As to GCTGGGCGAAAGCGAAGC (((..((....))..))), the folding enthalpy in series [1] was -20 kcal/mol. In series [2], the Tm was 47.5 °C.
In the same order, the values of GGATGAGGAAACCCATCC (((((.(....).))))) are -30.3 kcal/mol and 44.6 °C.
Regarding CGGAGTCGGAAACGACCG (((..(((....)))))), the folding enthalpy in series [1] was -15.9 kcal/mol. Moreover, the Tm in series [2] is 41.3 °C.

The values above are taken from the array DNA melting data of Ke et al. (doi:10.1101/2024.01.08.574731).
